ChEMBL document CHEMBL1138302, “Diaryl dihydropyrazole-3-carboxamides with significant in vivo antiobesity activity related to CB1 receptor antagonism: synthesis, biological evaluation, and molecular modeling in the homology model” (J Med Chem, 2007)

Test system: Rattus norvegicus
Assay: Inhibition of sucrose intake in Zucker fa/fa rat at 10 mg/kg, po after 4 hrs
Format: functional
Conditions: for inhibition in vivo at 10 mg/kg: Rattus norvegicus, Zucker, po, 4 h
How it was run: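 Female Zucker fa/fa rats (10-12 weeks, 300-350 g) trained six consecutive days on 5% sucrose with food and water withdrawn; day 7 randomized (n=6), dosed orally 10 mg/kg in 0.5% carboxymethylcellulose (2 mL/kg), exposed to sucrose 1 h later for 4 h. Consumption measured; % inhibition vs vehicle control; one-way ANOVA with Dunnett's test.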

Row | SMILES | inhibition in vivo at 10 mg/kg [%] | Inhibition [%]
1 | Cc1ccc(C2CC(C(=O)NN3CCOCC3)=NN2c2ccc(Cl)cc2Cl)s1 (stereo unspecified) | 9.3 | 
2 | O=C(NN1CCOCC1)C1=NN(c2ccc(Cl)cc2Cl)C(c2cccs2)C1 (stereo unspecified) | 3 | 
3 | O=C(NN1CCCCC1)C1=NN(c2ccc(Cl)cc2Cl)C(c2ccc(Cl)cc2)C1 (stereo unspecified) | 23.6 | 
4 | CN1CCN(NC(=O)C2=NN(c3ccc(Cl)cc3Cl)C(c3ccc(Cl)cc3)C2)CC1 (stereo unspecified) | 22.6 | 
5 | O=C(NN1CCOCC1)C1=NN(c2ccccc2)C(c2ccc(Cl)cc2)C1 (stereo unspecified) | 0.5 | 
6 | O=C(NN1CCOCC1)C1=NN(c2ccccc2)C(c2ccccc2)C1 (stereo unspecified) | 11.9 | 
7 | O=C(NN1CCOCC1)C1=NN(c2ccc(Cl)cc2Cl)C(c2ccccc2)C1 (stereo unspecified) | 31.9 | 
8 | CCCCOc1ccc(C2CC(C(=O)NN3CCOCC3)=NN2c2ccc(Cl)cc2Cl)cc1 (stereo unspecified) | 18.1 | 
9 | O=C(NN1CCOCC1)C1=NN(c2ccc(Cl)cc2Cl)C(c2ccc3c(c2)OCO3)C1 (stereo unspecified) | 17 | 
10 | O=C(NN1CCOCC1)C1=NN(c2ccc(Cl)cc2Cl)C(c2ccco2)C1 (stereo unspecified) | 15.1 | 
11 | O=C(NN1CCOCC1)C1=NN(c2ccc(Cl)cc2Cl)C(c2ccc(Br)cc2)C1 (stereo unspecified) | 24.2 | 
12 | O=C(NN1CC2CCCC2C1)C1=NN(c2ccc(Cl)cc2Cl)C(c2ccc(Cl)cc2)C1 (stereo unspecified) | 3.6 | 
13 | O=C(NN1CCCCCC1)C1=NN(c2ccc(Cl)cc2Cl)C(c2ccc(Cl)cc2)C1 (stereo unspecified) | 8.4 | 
14 | O=C(NN1CCCC1)C1=NN(c2ccc(Cl)cc2Cl)C(c2ccc(Cl)cc2)C1 (stereo unspecified) | 2.5 | 
15 | O=C(NN1CCOCC1)C1=NN(c2ccc(Cl)cc2Cl)C(c2ccc(Cl)cc2)C1.O=C(O)C(=O)O (stereo unspecified) |  | 20.4
16 | O=C(NN1CCOCC1)C1=NN(c2ccc(Cl)cc2Cl)C(c2ccc(Cl)s2)C1 (stereo unspecified) | 16.7 | 
